From ChEMBL document CHEMBL1148387, “DNA-targeted 1,2,4-benzotriazine 1,4-dioxides: potent analogues of the hypoxia-selective cytotoxin tirapazamine” (J Med Chem, 2004)

Assays:
HT-29 [1] = experiment: Concentration required to kill hypoxic HT-29 human colon carcinoma cells in vitro; assay type: functional, cell-based
Procedure, shortened: (§1)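 HT-29 cells tested simultaneously under oxic and hypoxic conditions in a 96-well SRB proliferation assay; TPZ internal control at front and back of assay (n = 2); 8-methyl-5-nitroquinoline second control confirming strict hypoxia. IC50 pooled from seven independent experiments as interexperimental means (mean ± SEM, n ≥ 2).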

HT-29 [2] = experiment: Concentration required to kill aerobic HT-29 human colon carcinoma cells in vitro; assay type: functional, cell-based; procedure, shortened: as §1
SCC-7 [3] = experiment: Concentration required to kill aerobic mouse SCCVII cells in vitro; assay type: functional
Procedure, shortened: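 Mouse SCCVII tumour cells exposed to drug for 1 h under aerobic conditions; clonogenic survival read-out; C10 = concentration reducing plating efficiency to 10% of controls (one-log kill).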

SCC-7 [4] = experiment: Concentration required to kill hypoxic mouse SCCVII cells in vitro; assay type: functional
Procedure, shortened: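 Mouse SCCVII tumour cells exposed to drug for 1 h under hypoxic (anoxic) conditions; clonogenic survival; C10 = concentration reducing plating efficiency to 10% of controls. Values corrected for interexperimental variation in hypoxia using TPZ internal standard: C10(calc) = C10(meas) × [C10(TPZ,mean)/C10(TPZ,meas)].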

[5] = Hypoxic cytotoxicity ratio was measured as C10 aerobic/C10 hypoxic; assay type: functional
Procedure, shortened: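 Mouse SCCVII cells, 1 h drug exposure under aerobic and hypoxic conditions in the same experiment, clonogenic survival; intraexperimental ratio C10(aerobic)/C10(hypoxic), C10 being the concentration giving 10% plating efficiency of controls.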

[6] = Hypoxic cytotoxicity ratio was measured as IC50 aerobic/IC50 hypoxic; assay type: functional
Procedure, shortened: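 HT-29 cells, SRB proliferation assay with each compound run simultaneously under aerobic and hypoxic conditions; intraexperimental ratio IC50(aerobic)/IC50(hypoxic).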

Row | SMILES | IC50 (HT-29 [1]) | IC50 (HT-29 [2]) | C10 (SCC-7 [3]) | C10 (SCC-7 [4]) | Ratio [5] | Ratio [6]
1 | Cc1cccc2nc3cccc(C(=O)NCCCN(C)CCCNc4n[n+]([O-])c5ccccc5[n+]4[O-])c3nc12 | 18 nM | 560 nM | 7.4 µM | 0.35 µM | 21.1 | 31
2 | O=C(NCCCNCCCNc1n[n+]([O-])c2ccccc2[n+]1[O-])c1cccc2cc3ccccc3nc12 | 65 nM | 5700 nM | 6.4 µM | 0.51 µM | 12.5 | 87.5
3 | CN(CCCNC(=O)c1cccc2cc3ccccc3nc12)CCCNc1n[n+]([O-])c2ccccc2[n+]1[O-] | 43 nM | 5350 nM | 42 µM | 0.82 µM | 51.5 | 124
4 | CN(CCCNC(=O)c1cccc2ccc(-c3ccncc3)nc12)CCCNc1n[n+]([O-])c2ccccc2[n+]1[O-] | 110 nM | 12000 nM | 14 µM | 1.79 µM | 7.8 | 107
5 | O=C(NCCNCCNc1n[n+]([O-])c2ccccc2[n+]1[O-])c1cccc2cc3ccccc3nc12 | 79 nM | 7800 nM | 56 µM | 1.16 µM | 48.2 | 98.6
6 | Cc1cccc2cc3cccc(C(=O)NCCCN(C)CCCNc4n[n+]([O-])c5ccccc5[n+]4[O-])c3nc12 | 95 nM | 8400 nM | >30 µM | 0.18 µM | >167 | 88.4
7 | CN(CCCNC(=O)c1cccc2nc3ccccc3nc12)CCCNc1n[n+]([O-])c2ccccc2[n+]1[O-] | 120 nM | 590 nM | 9.4 µM | 1.07 µM | 8.8 | 4.9
8 | CN(CCNC(=O)c1cccc2cc3ccccc3nc12)CCNc1n[n+]([O-])c2ccccc2[n+]1[O-] | 180 nM | 15700 nM | 400 µM | 0.93 µM | 431 | 87
9 | O=C(NCCOCCNc1n[n+]([O-])c2ccccc2[n+]1[O-])c1cccc2cc3ccccc3nc12 | 5700 nM | 72500 nM | 630 µM | 12.4 µM | 50.8 | 12.8
10 | CN(CCCNC(=O)c1cccc2cccnc12)CCCNc1n[n+]([O-])c2ccccc2[n+]1[O-] | 590 nM | 36300 nM | 90 µM | 6.5 µM | 13.9 | 61.2
11 | [O-][n+]1nc(NCCCCCCNc2c3ccccc3nc3ccccc23)[n+]([O-])c2ccccc21 | 16 nM | 620 nM | 9.6 µM | 0.61 µM | 15.7 | 39.7
12 | Nc1n[n+]([O-])c2ccccc2[n+]1[O-] [TIRAPAZAMINE] | 6200 nM | 387000 nM | 2644 µM | 10.2 µM | 258 | 62
